Source: PubChem BioAssay
Rows were chosen to be rich in hits. Some 1.4% of all compounds tested hit in one or more screens of this group.
HKDC1 inhibitor: inhibitors of human hexokinase HKDC1. Q2TB90. recombinant HKDC1, G6PDH/diaphorase resazurin coupled fluorescence. inhibition, % at 20 µM. 340,000 compounds, 0.16% hits;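 active = inhibition above about 35% when tested at 20 µM, limit read from the data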;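 also: plate controls were DMSO wells with enzyme for no effect and DMSO wells lacking enzyme for full effect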
Target sequence (Q2TB90 whole entry, looked up): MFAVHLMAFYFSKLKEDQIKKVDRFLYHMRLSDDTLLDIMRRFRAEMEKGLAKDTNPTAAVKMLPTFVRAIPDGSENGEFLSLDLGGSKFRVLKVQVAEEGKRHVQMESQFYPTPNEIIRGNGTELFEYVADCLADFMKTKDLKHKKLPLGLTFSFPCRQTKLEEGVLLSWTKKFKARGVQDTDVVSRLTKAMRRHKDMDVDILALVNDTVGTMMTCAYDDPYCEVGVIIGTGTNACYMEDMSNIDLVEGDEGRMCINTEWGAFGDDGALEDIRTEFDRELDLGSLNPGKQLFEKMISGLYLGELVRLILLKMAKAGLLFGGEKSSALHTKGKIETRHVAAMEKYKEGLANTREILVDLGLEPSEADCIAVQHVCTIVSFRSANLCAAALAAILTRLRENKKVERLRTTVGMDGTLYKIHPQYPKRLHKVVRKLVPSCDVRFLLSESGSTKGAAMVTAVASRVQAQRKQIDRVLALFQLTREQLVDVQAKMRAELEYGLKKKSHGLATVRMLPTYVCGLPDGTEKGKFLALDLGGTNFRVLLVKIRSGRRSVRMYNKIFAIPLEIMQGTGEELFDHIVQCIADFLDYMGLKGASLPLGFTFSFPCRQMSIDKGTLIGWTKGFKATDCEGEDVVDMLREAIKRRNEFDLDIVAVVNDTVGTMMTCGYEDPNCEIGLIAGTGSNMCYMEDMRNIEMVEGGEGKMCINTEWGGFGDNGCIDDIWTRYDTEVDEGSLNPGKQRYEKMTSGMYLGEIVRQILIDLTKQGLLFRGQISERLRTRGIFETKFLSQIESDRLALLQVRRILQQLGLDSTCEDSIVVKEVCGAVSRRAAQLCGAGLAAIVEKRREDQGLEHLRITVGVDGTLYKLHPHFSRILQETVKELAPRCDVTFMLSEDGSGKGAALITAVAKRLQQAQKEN
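Incubation: 90 min at room temperature in dark / Material: recombinant HKDC1 (HK5) hexokinase enzyme, produced in-house / Quantity: enzyme 5 µg/mL final / Compound: one dose of 20 µM, 1% DMSO / Reagent: glucose and ATP substrates / Buffer or medium: Tris pH 8.0 buffer with MgCl2, Tween-20, BSA, BME / Technique: resorufin fluorescence at 613 nm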
ATG4B inhibitor: ATG4B (human) cysteine protease inhibition; Q9Y4P1; ATG4B cleavage of LC3-PLA2, NBD-HPC fluorescence, 1 h; inhibition, % at 8.33 µM; 340,000 compounds, 0.51% hits; AID 504462; in the data active = inhibition above about 40%
Diaph inh CS: diaphorase inhibition or chemical oxidation counter-screen. 190,000 compounds, 0.69% hits. inhibition, % at 20 µM. AID 1217. diaphorase resazurin-to-resorufin fluorescence, NADH, 16 min; bacterial (C. kluyveri) enzyme, not human;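 active = primary screen inhibition at 20 µM above a set limit, cut at about 50% in these data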;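 also: plate controls were DMSO with full reaction for no effect and wells lacking NADH for full effect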
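Benchmarks: positive control wells lacking NADH, neutral wells with DMSO only. System: bacterial diaphorase enzyme (C. kluyveri). Input: 0.14 U/mL diaphorase, enzyme working solution. Detection: resorufin fluorescence, excitation 544 nm, emission 590 nm. Times: 16-min room-temperature incubation before reading.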
Diaphorase act: diaphorase activation or chemical reduction counter-screen. Diaphorase/resazurin coupled assay, resorufin fluorescence, 16 min; active compounds read high; 1 = vehicle wells, 0 = NADH-free wells. 190,000 compounds, 0.005% hits. activation factor at 20 µM;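 active = diaphorase activity raised at least twofold by the compound at 20 µM; inactive = activation factor below 2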
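Material: purified diaphorase enzyme from Clostridium kluyveri; Also added: 0.114 mM NADH and 0.1 mM resazurin, final amounts; Doses: single compound dose of 20 µM, 1% DMSO final; Times: 16 min enzyme reaction, ambient temperature; Detection: resorufin fluorescence, excitation 544 nm, emission 590 nm; Measure: increased resorufin signal from activators or reducing compounds.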
CTSL1 counter: cathepsin L1 inhibition, PFM18AAP counter-screen; inhibition, % at 5.96 µM; 300,000 compounds, 0.49% hits; recombinant F. hepatica cathepsin L1, Z-Leu-Arg-MCA fluorescence;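 active = inhibition above the mean of all tested compounds plus 3 SD, set per screening campaign, cut at about 17% in these data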;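 also: 0% = plate median of test compound wells and 100% = 1 µM Z-Phe-Ala-diazomethylketone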
* marks the source's active call; other numbers are inactive results; nt = no result given; ! = not confirmed by another sample.

SMILES	HKDC1 inhibitor	ATG4B inhibitor	Diaph inh CS	Diaphorase act	CTSL1 counter
CCC(Sc1nc2ncccc2[nH]1)C(=O)N1CCOCC1 (stereo not given)	-3	-5	nt	nt	1
Cc1cc(C)cc(NC(=O)C2C3C=CC4(O3)C2C(=O)N(CCCN2CCCC2)C4C(=O)NC2CCCC(C)C2C)c1 (stereo not given)	-6	1	nt	nt	-3
CC(OC(=O)c1cc(=O)[nH]c2ccccc12)C(=O)N1C(C)CCCC1C (stereo not given)	1	-12	nt	nt	nt
COc1c2c(c(C)c3c1C(=O)OC3)O[C@@]1(C)CC[C@@]3(O)C(C)(C)OC(=O)CC[C@]3(C)[C@H]1C2	4	-8	nt	nt	25*
CC1(C)CC(=O)C2=C(C1)OC1=C(C(=O)CC(C)(C)C1)C2c1ccc(O)c([N+](=O)[O-])c1	-4	-9	19	0.8	18*
CC1CN(CCCCOc2ccc3ccccc3c2)CC(C)O1 (stereo not given)	-4	-2	21	0.8	19*
COc1cccc(NS(=O)(=O)NC(=O)c2c(C)[nH]c3ccccc23)c1	-4	15	nt	nt	-4
NC(=O)[C@@H]1CCCN1C(=O)c1ccc2nc(Cc3cccc(Cl)c3)oc2c1	-3	-1	nt	nt	-4
COc1ccc(-n2c(NC(=O)c3ccc(Br)o3)c(C#N)c3nc4ccccc4nc32)cc1	nt	nt	63*	0.4	nt
COc1ccc(-c2csc(NC(=O)c3ccccc3Br)c2C(=O)O)cc1	10	39	nt	nt	0
CC(=O)n1c(Cl)c(NC(=O)CCl)c2ccccc21	-11	-2	17	0.8	37*
CC(=O)OCCCNc1cc(SCc2ccco2)c2nonc2c1[N+](=O)[O-]	9	-2	87*	0.1	0
CCOC(=O)N1CCN(S(=O)(=O)c2c(C)nc3scc(C)n3c2=O)CC1	-8	-5	nt	nt	-7
Cc1ccc(-n2c(CCc3ccccc3)nnc2SCC(=O)NCc2ccccc2)cc1C	2	3	11	0.9	5
Nc1ncnc(NC2CCS(=O)(=O)C2)c1[N+](=O)[O-] (stereo not given)	-5	23	nt	nt	49*
Cc1ccccc1OCC(=O)Nc1ccccc1N1CCCCC1	1	26	5	1	3
CCn1cc(C(=O)N[C@H](C(=O)NCCO)C(C)C)c(=O)c2cc3c(cc21)OCO3	2	1	nt	nt	3
Cc1ccc(/C=C/C(=O)N2CCN(S(=O)(=O)c3c(C)c(C)cc(C)c3C)CC2)o1	-3	14	19	0.8	43*
O=C(O)CCn1cc(/C=C2\NC(=S)N(c3ccccc3)C2=O)c(-c2ccc(Br)cc2)n1	3	5	23	0.8	19*
OCCOCCN1CCN(C2=Nc3ccccc3Sc3ccccc32)CC1	-8	6	5	0.9	0
COc1ccc(N2C(=O)C(Cl)=C(N3CCOCC3)C2=O)cc1	-3	5	nt	nt	14
Cc1occc1C(=O)NNC(=S)NCc1ccccc1	-6	-2	-7	1.1	17*
CC(C)c1nc2oc3c(=O)[nH]cnc3c2c2c1CCC2	22	6	38	0.6	0
O=C(/C=C/c1ccco1)NCC1CCCO1 (stereo not given)	-3	1	9	0.9	34*
CC(OC(=O)CNC(=O)COc1ccccc1)C(=O)N(C)Cc1ccccc1 (stereo not given)	-3	-4	nt	nt	-12
SMILES	HKDC1 inhibitor	ATG4B inhibitor	Diaph inh CS	Diaphorase act	CTSL1 counter
Cc1cc(C(=O)NNC(=O)c2sccc2C)c(C)o1	1	1	nt	nt	-1
COC(=O)c1ccc(C(=O)OC)c(NC(=O)CN(c2ccccc2)S(=O)(=O)N(C)C)c1	-8	-1	20	0.8	37*
Cc1ccc(S(=O)(=O)N[C@@H](Cc2ccccc2)C(=O)CCl)cc1	9	-7	15	0.8	70*
CC(NC(=O)CN(Cc1ccccc1)S(=O)(=O)c1ccccc1)c1cccnc1 (stereo not given)	-5	0	nt	nt	nt
COc1cccc2c(SCC(=O)N/N=C/c3ccc(O)c(O)c3)cc(C)nc12	0	0	54*	0.5	3
C[C@]12CC[C@@H]3c4cc(O)c(O)cc4CC[C@H]3[C@@H]1CC[C@@H]2O	-6	-5	66*	0.3	4
O=c1[nH]c2ccccc2c(O)c1O	-10	-27	72*	0.3	-1
O=C(CCl)N1N=C(c2cccs2)CC1c1ccco1 (stereo not given)	10	4	35	0.7	27*
O=C(NCCN1CCOCC1)c1ccc2c(c1)N(Cc1ccccc1F)C(=O)c1ccccc1S2(=O)=O	-1	3	nt	nt	18*
CC(C)n1c2ccccc2c2cc([N+](=O)[O-])ccc21	-9	-2	17	0.8	0
O=[N+]([O-])c1cc2cccnc2c2ncccc12	4	-2	nt	nt	7
O=C(/C=C/c1ccc(S(=O)(=O)N2CCOCC2)cc1)NC(CO)C(O)c1ccc([N+](=O)[O-])cc1 (stereo not given)	-6	-10	nt	nt	nt
O=C1CSC(c2cccc(F)c2)N1c1ccccc1 (stereo not given)	-6	-5	nt	nt	-2
C=CCN(CC=C)Cc1c(C)[nH]c2c(C)c(C)ccc2c1=O	15	8	-12	1.1	7
O=C(O)CC(C(=O)O)N1C(=O)/C(=C/c2ccc(-c3nc4ccccc4s3)o2)SC1=S (stereo not given)	24	68*	32	0.7	8
CCCC(=O)OCCNc1cc(SCc2ccco2)c2nonc2c1[N+](=O)[O-]	8	-7	71*	0.3	12
COCCCNc1nc2c(-c3cccc(C)c3)nnn2c2ccccc12	-2	-5	1	1	18*
CCc1cccc(C)c1NC(=O)CN1CCN(S(=O)(=O)c2ccc(C(C)(C)C)cc2)CC1	1	2	nt	nt	2
CSc1ncccc1C(=O)Nc1nccs1	0	0	nt	nt	2
CN(C(=O)COC(=O)COc1ccccc1Cc1ccccc1)c1ccccc1	2	0	nt	nt	18*
CCCCN(C(C)=O)c1ccc(S(=O)(=O)NC2=NCCCCC2)cc1NC(C)=O	-7	-1	nt	nt	nt
Clc1ccc(OCc2nnc(SCc3nc4ccccc4[nH]3)n2Cc2ccco2)cc1	5	-7	28	0.7	3
Cc1cc2cc(C(c3nnnn3Cc3ccco3)N3CCc4ccccc43)c(=O)[nH]c2cc1C (stereo not given)	21	7	83*	0.2	-1
COc1ccc(-c2noc(CSc3nc(-c4ccccc4)cc(=O)[nH]3)n2)cc1OC	-2	5	67*	0.3	-5
N[C@@H](Cc1cc(I)c(Oc2ccc(O)c(I)c2)c(I)c1)C(=O)O	14	84*!	3	1	3
CCn1cc(C(=O)N[C@@H](C)C(=O)NCCCn2ccnc2)c(=O)c2cc3c(cc21)OCO3	2	3	nt	nt	2
CCN1C(=O)/C(=C/C=C2/CCCN2C)OC1=S	-9	0	30	0.7	6
